Laboratory results: ChEMBL document CHEMBL4706654, “Novel cyanothiouracil and cyanothiocytosine derivatives as concentration-dependent selective inhibitors of U87MG glioblastomas: Adenosine receptor binding and potent PDE4 inhibition” (Eur J Med Chem, 2021)

How the values were obtained:
[1] = target: T1, Adenosine receptor A1 (Homo sapiens) (UniProt P30542); test: Displacement of [3H]DPCPX from recombinant human A1 adenosine receptor expressed in CHO cell membranes at 1 uM measured after 60 mins by liquid scintillation counting method relative to control; settings: Membrane
T1 sequence (whole entry): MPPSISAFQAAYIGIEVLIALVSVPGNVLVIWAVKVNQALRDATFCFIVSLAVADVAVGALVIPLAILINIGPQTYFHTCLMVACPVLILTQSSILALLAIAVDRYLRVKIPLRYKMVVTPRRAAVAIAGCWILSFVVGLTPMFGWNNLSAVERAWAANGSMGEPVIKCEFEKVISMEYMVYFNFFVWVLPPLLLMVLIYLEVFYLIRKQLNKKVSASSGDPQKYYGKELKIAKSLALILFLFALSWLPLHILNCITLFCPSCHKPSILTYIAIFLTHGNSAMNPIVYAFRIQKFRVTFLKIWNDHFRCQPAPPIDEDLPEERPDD
Procedure, shortened: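 Membranes from CHO cells expressing recombinant hA1 (40 μg/tube) were incubated with 2 nM [3H]DPCPX and test compound at 1 μM in 50 mM Tris-HCl (pH 7.4, 10 mM MgCl2) for 60 min at 25°C. Bound radioligand was separated by GF/B filtration and counted by liquid scintillation. Results are given as percent inhibition of specific binding.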

U-87 MG [2] = test: Antiproliferative activity against human U-87 MG cells assessed as cell viability at 10 uM measured after 24 to 48 hrs by MTT assay relative to control; type: functional, U-87MG ATCC; settings: time 24-48 hrs, read-out: Activity
Procedure, shortened: (§1)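 Cells seeded per well 24 h before treatment: HEK293 at 5.10^4, MCF7 at 4.10^4, U87MG at 10^5. Compounds were dissolved in DMSO (less than 1%) and diluted in DMEM, then incubated 24 and 48 h. Cells were washed with D-PBS and given MTT (from a 5 mg/mL stock) for 4 h, dissolved in DMSO, read at 540 nm. % viability = sample/control absorbance ×100. At least three independent experiments.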

[3] = (§2) Cytotoxicity against HEK293 cells assessed as cell viability at 100 uM measured after 24 to 48 hrs by MTT assay relative to control; type: cell-based; settings: human, HEK293 cells, time 24-48 hrs, read-out: Activity; procedure, shortened: as §1
MCF7 = test: Antiproliferative activity against human MCF7 cells assessed as reduction in cell viability measured after 24 to 48 hrs by MTT assay; type: functional, cell-based; procedure, shortened: as §1
U-87 MG [4] = test: Antiproliferative activity against human U-87 MG cells assessed as reduction in cell viability measured after 24 to 48 hrs by MTT assay; type: functional, cell-based, U-87MG ATCC; procedure, shortened: as §1
U-87 MG [5] = test: Antiproliferative activity against human U-87 MG cells assessed as cell viability at 50 uM measured after 24 to 48 hrs by MTT assay relative to control; type: functional, U-87MG ATCC; settings: time 24-48 hrs, read-out: Activity; procedure, shortened: as §1
U-87 MG [6] = test: Antiproliferative activity against human U-87 MG cells assessed as cell viability at 100 uM measured after 24 to 48 hrs by MTT assay relative to control; type: functional, U-87MG ATCC; settings: time 24-48 hrs, read-out: Activity; procedure, shortened: as §1
U-87 MG [7] = test: Antiproliferative activity against human U-87 MG cells assessed as cell viability at 5 uM measured after 24 to 48 hrs by MTT assay relative to control; type: functional, U-87MG ATCC; settings: time 24-48 hrs, read-out: Activity; procedure, shortened: as §1
[8] = target: Adenosine receptor A2a (Homo sapiens) (UniProt P29274); test: Displacement of [3H]ZM241385 from recombinant human A2A adenosine receptor expressed in HEK293 cell membranes at 1 uM measured after 60 mins by liquid scintillation counting method relative to control; settings: Membrane
Sequence of Adenosine receptor A2a (Homo sapiens) (P29274 whole entry): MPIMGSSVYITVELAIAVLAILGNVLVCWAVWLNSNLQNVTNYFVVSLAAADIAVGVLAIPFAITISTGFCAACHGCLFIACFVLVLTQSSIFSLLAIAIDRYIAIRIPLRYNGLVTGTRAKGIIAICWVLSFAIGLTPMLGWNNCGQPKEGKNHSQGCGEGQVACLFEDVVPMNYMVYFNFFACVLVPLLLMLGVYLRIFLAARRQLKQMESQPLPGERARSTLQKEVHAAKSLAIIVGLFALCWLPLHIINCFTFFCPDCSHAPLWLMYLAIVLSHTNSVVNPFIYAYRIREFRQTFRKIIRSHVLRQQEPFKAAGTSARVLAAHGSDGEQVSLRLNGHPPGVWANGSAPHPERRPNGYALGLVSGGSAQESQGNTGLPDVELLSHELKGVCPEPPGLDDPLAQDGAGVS
Procedure, shortened: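 HEK293 membranes expressing hA2A (20 μg/tube) were incubated with 15 nM [3H]ZM241385 and 1 μM test compound for 60 min at 25°C in 50 mM Tris-HCl, pH 7.4, 10 mM MgCl2. The reaction was stopped by GF/B filtration, followed by scintillation counting. Read-out was percent inhibition of specific binding.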

[9] = target: 3',5'-cyclic-AMP phosphodiesterase 4B (Homo sapiens, UniProt Q07343); test: Inhibition of recombinant human PDE4B using […] as substrate measured after 90 mins by colorimetric assay
Sequence of 3',5'-cyclic-AMP phosphodiesterase 4B (Q07343 whole entry): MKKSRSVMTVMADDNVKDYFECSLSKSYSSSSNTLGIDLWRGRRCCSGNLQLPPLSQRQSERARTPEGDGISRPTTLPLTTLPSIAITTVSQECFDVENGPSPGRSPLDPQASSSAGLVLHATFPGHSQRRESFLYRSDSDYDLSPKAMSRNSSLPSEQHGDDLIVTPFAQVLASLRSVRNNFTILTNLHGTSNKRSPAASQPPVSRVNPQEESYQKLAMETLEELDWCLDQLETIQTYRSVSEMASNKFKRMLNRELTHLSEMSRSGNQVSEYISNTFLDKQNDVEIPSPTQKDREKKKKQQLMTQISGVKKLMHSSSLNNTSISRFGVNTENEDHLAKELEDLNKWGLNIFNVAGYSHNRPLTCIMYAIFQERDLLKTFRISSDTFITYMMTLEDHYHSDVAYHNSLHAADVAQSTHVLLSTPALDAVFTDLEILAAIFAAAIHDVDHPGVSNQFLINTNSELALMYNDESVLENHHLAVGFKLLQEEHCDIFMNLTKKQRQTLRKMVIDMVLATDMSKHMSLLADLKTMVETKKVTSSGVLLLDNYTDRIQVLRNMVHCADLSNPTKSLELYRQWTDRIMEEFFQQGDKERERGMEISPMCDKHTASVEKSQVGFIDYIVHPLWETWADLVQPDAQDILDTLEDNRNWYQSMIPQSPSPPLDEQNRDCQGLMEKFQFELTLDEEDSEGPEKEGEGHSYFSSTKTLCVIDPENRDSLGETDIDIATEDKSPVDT
Procedure, shortened: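 Recombinant human PDE4 was incubated with 0.5 μM 5′-cGMP plus 5′-nucleotidase for 90 min at 30°C. The reaction was stopped with termination buffer for 20 min at room temperature, and released phosphate was read at OD 620 nm. IC50 was determined from 6 inhibitor concentrations. Compound stocks were in DMSO (less than 1%), with at least triplicate runs, mean ± SD.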

HEK293 [10] = test: Cytotoxicity against HEK293 cells assessed as reduction in cell viability measured after 24 to 48 hrs by MTT assay; type: cell-based; settings: Homo sapiens; procedure, shortened: as §1
HEK293 [11] = test: as §2; type: cell-based; settings: human, hek293, 100 µM, time 24-48 hrs; procedure, shortened: as §1
[12] = target: T2, Adenosine receptor A2b (Homo sapiens) (UniProt P29275); test: Displacement of [3H]ZM241385 from A2B adenosine receptor (unknown origin) at 1 uM measured after 60 mins by liquid scintillation counting method relative to control
T2 sequence (whole entry): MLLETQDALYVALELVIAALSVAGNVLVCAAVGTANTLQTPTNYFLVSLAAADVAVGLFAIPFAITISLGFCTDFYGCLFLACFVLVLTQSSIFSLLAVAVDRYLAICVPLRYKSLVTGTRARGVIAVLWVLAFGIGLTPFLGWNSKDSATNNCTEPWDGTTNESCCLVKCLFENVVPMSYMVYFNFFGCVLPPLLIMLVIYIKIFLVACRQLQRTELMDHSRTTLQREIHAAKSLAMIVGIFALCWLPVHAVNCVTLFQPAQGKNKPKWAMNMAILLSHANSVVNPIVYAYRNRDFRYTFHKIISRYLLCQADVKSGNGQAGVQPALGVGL

[13] = target: T2, Adenosine receptor A2b (Homo sapiens); test: Displacement of [3H]ZM241385 from A2B adenosine receptor (unknown origin) at 10 uM measured after 60 mins by liquid scintillation counting method relative to control

Row | Structure (SMILES) | inhibition [1] [%] | viability at 10 µM (U-87 MG [2]) [%] | viability at 100 µM [3] [%] | IC50 (MCF7) [µM] | IC50 (U-87 MG [4]) [µM] | viability at 50 µM (U-87 MG [5]) [%] | viability at 100 µM (U-87 MG [6]) [%] | viability at 5 µM (U-87 MG [7]) [%] | inhibition [8] [%] | IC50 [9] [µM] | IC50 (HEK293 [10]) [µM] | Activity (HEK293 [11]) [%] | inhibition [12] [%] | inhibition [13] [%]
1 | Cc1nc(-c2ccc(Cl)cc2)sc1C(=O)CSc1nc(N)c(C#N)c(-c2ccccc2)n1 | 8.7 | 67.9 | > 50 | 25.2 | 11.4 | 15.2 | 4.59 | 71.1 | -1.4 | 22.1 | – | – | – | –
2 | COc1ccc(-c2nc(SCC(=O)c3sc(-c4ccc(Cl)cc4)nc3C)nc(N)c2C#N)cc1 | 1.2 | 64.5 | > 50 | 10.1 | 10.6 | 17.8 | 0.79 | 69.7 | – | 18.1 | – | – | – | –
3 | COc1ccc(-c2nc(C)c(C(=O)CSc3nc(-c4ccc(OC)c(OC)c4)c(C#N)c(=O)[nH]3)s2)cc1 | 2.5 | 57.6 | – | 24 | 12.5 | 22.2 | 5.39 | 81.2 | 8.5 | 17.1 | 23.3 | – | – | –
4 | COc1ccc(-c2nc(C)c(C(=O)CSc3nc(N)c(C#N)c(-c4ccc(OC)cc4)n3)s2)cc1 | 9 | 28.7 | – | 24.3 | 1.56 | 13 | 0.26 | 35.6 | – | 3.15 | – | > 50 | 18 | 49
5 | COc1ccc(-c2nc(C)c(C(=O)CSc3nc(N)c(C#N)c(-c4ccc(Cl)cc4)n3)s2)cc1 | 1.1 | 44 | – | 11.2 | 4.54 | 23.1 | 3.9 | 51.4 | -7.1 | 0.97 | 39.2 | – | – | –
6 | Cc1nc(-c2ccccc2)sc1C(=O)CSc1nc(N)c(C#N)c(-c2ccccc2)n1 | 9.5 | 93 | – | 30.1 | 28.9 | 26.3 | – | 103 | 6.5 | > 100 | 46.7 | – | – | –
7 | COc1ccc(-c2nc(SCC(=O)c3sc(-c4ccccc4)nc3C)[nH]c(=O)c2C#N)cc1OC | 10 | 69.8 | – | 63.7 | 15.3 | 21.4 | 6.48 | 80.8 | 12 | > 100 | 91.8 | – | – | –
8 | COc1ccc(-c2nc(SCC(=O)c3sc(-c4ccccc4)nc3C)nc(N)c2C#N)cc1 | -4.6 | 60.8 | > 50 | 27.2 | 14 | 33.8 | 17.2 | 68.8 | 0.8 | 33.1 | – | – | – | –
9 | Cc1nc(-c2ccc(Cl)cc2)sc1C(=O)CSc1nc(N)c(C#N)c(-c2ccc(Cl)cc2)n1 | -3.7 | 37.3 | – | 12.5 | 3.42 | 15.5 | 1.65 | 46.1 | 1.8 | 24.1 | 73 | – | – | –
10 | Cc1nc(-c2ccccc2)sc1C(=O)CSc1nc(N)c(C#N)c(-c2ccc(Cl)cc2)n1 | – | 58.8 | > 50 | 20.2 | 10.8 | 44.3 | 17.1 | 62.9 | -9.9 | 32.3 | – | – | – | –
11 | COc1ccc(-c2nc(C)c(C(=O)CSc3nc(N)c(C#N)c(-c4ccccc4)n3)s2)cc1 | -2.8 | 57.8 | – | 72.1 | 8.54 | 16.5 | 5.25 | 61.8 | -2.6 | 11.2 | – | > 50 | – | –
